# Publication PMC7241432 (ACS infectious diseases, 2019)
# Where two headings read alike, the source gives them in different places.
# Key:
# [1] = Stability / PYR release in cell-free medium; assay type: physicochemical
# Outline: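 PYR measured colorimetrically: cell-free medium (R or nitrite-containing NR medium) mixed 1:1 with 0.01 M ferric nitrate in 0.1 N sulfuric acid and shaken 5–10 min at room temperature. Fe3+–PYR complex read by absorbance at 600 nm. Concentration taken from a linear sodium-PYR standard curve. Free PYR followed over 24 h (R medium) and 48 h (NR medium).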
# Mtb strain H37Rv = experiment: microbe, parasite or virus in culture; assay type: cell-based, Mycobacterium tuberculosis; conditions: for MBC: Mycobacterium tuberculosis, H37RV
# Mtb [2] = assay type: cell-based, Mycobacterium tuberculosis
# [3] = system: methicillin-sensitive S. aureus; experiment: Antimicrobial spectrum MIC90, MSSA; assay type: cell-based; conditions: Staphylococcus aureus, 24 h
# BlaC = biological target: T1, BlaC (Mycobacterium tuberculosis, UniProt P9WKD3); assay type: biochemical; conditions: 100 μM compound, 1 μM BlaC, 10 min
# T1 sequence (P9WKD3 35-307): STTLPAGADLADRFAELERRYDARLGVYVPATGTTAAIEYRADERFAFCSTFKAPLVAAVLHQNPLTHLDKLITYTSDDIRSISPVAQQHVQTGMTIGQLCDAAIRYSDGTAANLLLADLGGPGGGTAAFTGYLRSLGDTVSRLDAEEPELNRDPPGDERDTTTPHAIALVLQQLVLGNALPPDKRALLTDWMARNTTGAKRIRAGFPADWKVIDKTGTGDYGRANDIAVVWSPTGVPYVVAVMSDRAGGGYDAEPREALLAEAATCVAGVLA
# Mtb [4] = conditions: 14-day exposure of hypoxic Mtb, plus clavulanate; cited from earlier work
# [5] = system: luxAB (luciferase) containing strain of Mtb H37Rv; assay type: cell-based, Mycobacterium tuberculosis; conditions: hypoxic conditions, control
smiles,measurement,setting,value
"O=C(O)CSc1cccc[n+]1[O-] [Compound 10, 2-(carboxymethylthio)pyridine-N-oxide]",PYR release in cell-free medium,"[1]; Fe3+-PYR complex, absorbance at 600 nm",not released
"[O-][n+]1ccccc1S [PYR, pyrithione]",potency relative to cephalosporin 1a,Mtb strain H37Rv,equipotent on a molar basis
same,MBC,Mtb strain H37Rv; read-out: MBC NR CARA,1.25 µM
same,MBC,Mtb strain H37Rv; read-out: MBC NR CARA + 25 μM Clav,1.25 µM
same,MBC,Mtb strain H37Rv; read-out: MBC R CARA,1.25 µM
same,MBC,Mtb strain H37Rv; read-out: MBC R CARA + 25 μM Clav,1.25 µM
same,reduction of CFU of R Mtb,Mtb [2],> 5 orders of magnitude
same,time to reduce CFU of R Mtb by >5 orders of magnitude,Mtb [2],≤ 24 h
same,stability of free PYR in the medium used for NR conditions,[1]; NR medium,largely disappeared over 48 h
same,stability of free PYR in the medium used for R conditions,[1]; R medium,at least 24 h
same,MIC90,[3],25 µM
CC(=O)OCC1=C(C(=O)O)N2C(=O)[C@@H](NC(=O)Cc3cccs3)[C@H]2SC1 [cephalothin],UV-visible absorption spectrum after incubation with BlaC,BlaC,did not change
C[C@@H](O)[C@H]1C(=O)N2C(C(=O)O)=C(S[C@@H]3CN[C@H](C(=O)N(C)C)C3)[C@H](C)[C@H]12 [meropenem],reduction in colony-forming units (CFUs),Mtb [4],ca. 1 order of magnitude
CO[C@H]1/C=C/O[C@@]2(C)Oc3c(C)c(O)c4c(O)c(c(/C=N/N5CCN(C)CC5)c(O)c4c3C2=O)NC(=O)/C(C)=C\C=C\[C@H](C)[C@H](O)[C@@H](C)[C@@H](O)[C@@H](C)[C@H](OC(C)=O)[C@@H]1C [rifampicin],activity in LORA,[5],lost activity
